The full list was thinned out, with hits kept by preference.
HUVEC inhibit = blocks proliferation of human endothelial cells. AID 648. 86,000 tested, 1.1% active. HUVEC proliferation, CellTiter-Glo luminescence, 72 h; stronger effect = lower value. viability, % at 10 µM (by protocol);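 active = viability at or below 30%; inactive = viability above 30%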;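 note: 100% = median luminescence of DMSO-only cell control wells on each plate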
HCT116 PTEN-null = growth suppressors of cells with PTEN tumor suppressor deletion; HCT116 PTEN-null viability, CellTiter-Glo, 60 h; stronger effect = lower value; viability, % at 10 µM; 140,000 tested, 1.2% active; AID 827;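 active = viability at or below a set limit, 4 SD under the median of all tested compounds, cut at about 3.7% in these data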;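 note: PTEN knockout HCT116 line with beta catenin targeted HCT116 as companion control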
Fibroblast inh = blocks proliferation of human lung fibroblasts. viability, % at 10 µM. AID 719. 85,000 tested, 1.1% active. LL 47 human lung fibroblast viability, ATP luminescence; stronger effect = lower value;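 active = viability at or below 50% in the single dose screen; inactive = viability above 50%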;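 note: compound exposure lasted 72 h before the ATP readout; 100% = median luminescence of untreated cell-only wells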
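Benchmarks: Cell-only wells, no compound | Test system: LL 47 human lung fibroblasts, passage 12 or lower | Input: 1,150 cells/well | Measured by: CellTiter-Glo luminescence measuring cellular ATP | Medium: IMEM, 15% FBS supplement | Schedule: Overnight attachment after seeding, then 72 h compound exposure at 37 °C | Doses: Compound addition at 0.1% DMSO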
bCat KO growth = beta-catenin-lacking colon tumor cell growth suppression; HCT116 beta-catenin knockout viability, CellTiter-Glo, 60 h; stronger effect = lower value; viability, % at 10 µM; 140,000 tested, 1.5% active; AID 818;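 active = viability at or under a set limit, the compound median less 4 SD, cut at about 6% in these data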;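 note: 0% = Hyamine 1622 control at 20 µM and 100% = untreated cell control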
H69AR inhibit = blocks growth of human H69AR lung tumor cells | H69AR lung tumor viability, ATP luminescence, 72 h; stronger effect = lower value | viability, % at 10 µM | AID 598 | 85,000 tested, 6% active;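 active = viability at or below 40%; inactive = viability above 40%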;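 note: multidrug resistant small cell line overexpressing MRP-1 efflux transporter; 100% = mean luminescence of untreated control wells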
Starred values were filed as active, the others as inactive; . = not tested or not shown.

SMILES	HUVEC inhibit	HCT116 PTEN-null	Fibroblast inh	bCat KO growth	H69AR inhibit
N#Cc1c(NC(=O)CSc2ncn[nH]2)sc2c1CCCC2	86	92	90	92	18*
CCc1nc(Sc2nc(C)cc(C)n2)c2oc3ccccc3c2n1	102	65	79	72	5.3*
COc1ccc(-c2nnc(NC(=O)c3ccc(S(=O)(=O)N4CCc5ccccc5C4)cc3)o2)cc1	13*	16	69	22	18*
O=C(NC1=NCCS1)c1csc2ccccc12	94	84	99	78	93
O=C(CN1CCN(c2ccc(O)cc2)CC1)NC(c1ccccc1)c1ccccc1	.	94	.	84	.
COc1cccc(C(=O)Nc2ccc(-c3nc4ccccc4o3)c(O)c2)c1	74	30	79	55	9.5*
COc1ccc(-n2nc(C(=O)NCC(=O)NCc3ccco3)c3ccccc3c2=O)cc1	91	98	103	91	101
Cc1cccc(N=C2NN=C(c3ccc4c(c3)OCCO4)CS2)c1	86	30	102	36	77
CC1CCCCC1n1c(=S)[nH]c2ccccc2c1=O (stereo not drawn)	82	87	82	82	18*
CCN(CC)CCNC(=O)c1cc2c(-c3ccc(Cl)cc3)nn(C)c2s1	2.8*	1.1*	21*	1.5*	2.5*
CCOC(=O)N1CCC(N2CCN(S(=O)(=O)c3ccc(C)cc3)CC2)CC1	92	100	94	91	29*
Oc1ccc(Nc2nc(N3CCCC3)c3ccccc3n2)cc1	47	1.8*	2.5*	2.0*	0.7*
O=C(Nc1ccc(N2CCOCC2)cc1)NC1CCCCC1	87	103	94	102	98
CC(=O)OC1(C(F)(F)F)Oc2ccccc2NC1=O (stereo not drawn)	86	96	98	89	92
O=c1oc2ccccc2c2c1C(c1ccc(Cl)cc1)Nc1ccc3ccccc3c1-2 (stereo not drawn)	.	76	.	73	.
CCCOc1ccccc1C1CC(=O)NC(C)=C1C(=O)OCC(C)C (stereo not drawn)	111	81	89	76	89
COc1ccc(/C=C/C(=O)c2ccc(O)cc2)cc1COc1ccc(F)cc1	.	11	.	16	.
Cc1ccc(/C(O)=C/C(=O)C(=O)NNC(=O)C(O)(c2ccccc2)c2ccccc2)cc1	78	102	112	92	11*
CCOC(=O)c1c(C)[nH]c(C=O)c1Cc1cccc(Cl)c1	.	60	.	65	.
C[N+](C)(C)c1ccc(/C=N/Nc2nc(Cl)c(C#N)c(Cl)c2Cl)cc1	.	69	.	54	.
COC(=O)c1cn(NC(=O)c2ccc(OC)c(OC)c2)c(=O)c2ccccc12	.	70	.	80	.
O=C(NCc1ccco1)c1nc2c(nnn2Cc2ccccc2Cl)c(=O)[nH]1	14*	7	31*	8	25*
O=C(O)c1cn(-c2ccccc2)nc1-c1ccncc1	92	97	109	88	104
Cn1nc(CC(=O)Nc2ccc(N3CCN(C(=O)OC(C)(C)C)CC3)cc2)c2ccccc2c1=O	70	1.1*	96	1.2*	37*
CCOc1cc(/C=N/NC(=O)Cn2nc([N+](=O)[O-])cc2C)cc(Br)c1OCc1ccccc1C	3.6*	2.1*	5.9*	1.5*	0.6*
SMILES	HUVEC inhibit	HCT116 PTEN-null	Fibroblast inh	bCat KO growth	H69AR inhibit
COc1ccc(C2c3ccc4ccccc4c3Oc3ncn(Cc4ccco4)c(=N)c32)cc1OC (stereo not drawn)	.	0.9*	.	1.7*	.
COc1cc2c(cc1NC(=O)Cc1ccc(C)cc1)oc1ccccc12	.	96	.	95	.
CCOC(=O)c1snc(C(=O)NC2CCCCC2)c1N	110	95	101	101	98
CCOC(=O)C(NC(C)=O)(OCc1ccccc1)C(F)(F)F (stereo not drawn)	.	97	.	93	.
CCCc1ccc(Oc2c(-c3ccc(O)c(C)c3O)n[nH]c2C)cc1	24*	84	96	87	21*
CCOC(CNC(=O)c1cccn2c(=O)c3cc(Cl)ccc3nc12)OCC	74	59	97	59	38*
COc1cc2c3nnc(-c4ccc(F)cc4)c-3cn(Cc3cccc(C)c3)c2cc1OC	2.3*	74	3.2*	82	1.1*
Cc1ccc(C(=O)/C=C\NCc2ccccc2)cc1	.	88	.	96	.
Clc1ccc2nc(N3CCNCC3)nc(-c3ccccc3)c2c1	4.3*	1.3*	2.4*	1.2*	0.8*
CC1=C(C(=O)Nc2ccccc2)C(c2ccncc2)C(C#N)=C(SCC(=O)Nc2ccccc2)N1 (stereo not drawn)	91	93	102	87	11*
COC(=O)c1ccc2c(c1)C(C)(C)C(/C=C/c1ccc(O)cc1)=[N+]2C	.	1.7*	.	1.9*	.

Compound activity deposited in PubChem by SRMLSC.
